Experimental data from ChEMBL document CHEMBL5036376, “C20-nor-Abietane and Three Abietane Diterpenoids from Plectranthus mutabilis Leaves as P-Glycoprotein Modulators” (ACS Med Chem Lett, 2022).

Key:
NCI-H460 [1] = assay: Anticancer activity against human multi-drug resistant NCI-H460/R cells assessed as reduction in cell viability measured after 72 hrs by MTT assay; type: functional, cell-based; settings: NCI-H460, 72 h
Procedure, shortened: (§1)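 MTT read-out of metabolic activity (viability) in sensitive NSCLC NCI-H460, its P-gp-overexpressing MDR subline NCI-H460/R and normal embryonic lung fibroblasts MRC-5. Isolated diterpenes were tested at 2, 5, 10, 20 and 50 μM and acetone extract at 2, 5, 10, 20 and 50 μg/mL. IC50 was reported in μM for compounds and μg/mL for extract.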

[2] = Selectivity index, ratio of IC50 for cytotoxicity against human MRC-5 cells to of IC50 for anticancer activity against human NCI-H460 cells; type: toxicity, cell-based; settings: for selectivity ratio: MRC-5 cells versus NCI-H460 cells, read-out: Ratio IC50
Procedure, shortened: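 Selectivity index is the MRC-5 IC50 divided by the NCI-H460 IC50. Both come from MTT viability assays over 2–50 μM (compounds) or 2–50 μg/mL (extract).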

NCI-H460 [3] = assay: Anticancer activity against human NCI-H460 cells assessed as reduction in cell viability measured after 72 hrs by MTT assay; type: functional, cell-based; settings: NCI-H460, 72 h; procedure, shortened: as §1
MRC5 = assay: Cytotoxicity against human MRC-5 cells assessed as reduction in cell viability measured after 72 hrs by MTT assay; type: cell-based; settings: MRC5, 72 h; procedure, shortened: as §1
[4] = target: T1, ATP-dependent translocase ABCB1 (Homo sapiens, UniProt P08183); assay: Stimulation of P-gp in human multidrug resistant NCI-H460/R cells assessed as fluorescence activity ratio at 5 uM for 72 mins by Rho123 accumulation assay relative to control; settings: nci-h460, 1.2 h
T1 sequence (P08183 whole entry): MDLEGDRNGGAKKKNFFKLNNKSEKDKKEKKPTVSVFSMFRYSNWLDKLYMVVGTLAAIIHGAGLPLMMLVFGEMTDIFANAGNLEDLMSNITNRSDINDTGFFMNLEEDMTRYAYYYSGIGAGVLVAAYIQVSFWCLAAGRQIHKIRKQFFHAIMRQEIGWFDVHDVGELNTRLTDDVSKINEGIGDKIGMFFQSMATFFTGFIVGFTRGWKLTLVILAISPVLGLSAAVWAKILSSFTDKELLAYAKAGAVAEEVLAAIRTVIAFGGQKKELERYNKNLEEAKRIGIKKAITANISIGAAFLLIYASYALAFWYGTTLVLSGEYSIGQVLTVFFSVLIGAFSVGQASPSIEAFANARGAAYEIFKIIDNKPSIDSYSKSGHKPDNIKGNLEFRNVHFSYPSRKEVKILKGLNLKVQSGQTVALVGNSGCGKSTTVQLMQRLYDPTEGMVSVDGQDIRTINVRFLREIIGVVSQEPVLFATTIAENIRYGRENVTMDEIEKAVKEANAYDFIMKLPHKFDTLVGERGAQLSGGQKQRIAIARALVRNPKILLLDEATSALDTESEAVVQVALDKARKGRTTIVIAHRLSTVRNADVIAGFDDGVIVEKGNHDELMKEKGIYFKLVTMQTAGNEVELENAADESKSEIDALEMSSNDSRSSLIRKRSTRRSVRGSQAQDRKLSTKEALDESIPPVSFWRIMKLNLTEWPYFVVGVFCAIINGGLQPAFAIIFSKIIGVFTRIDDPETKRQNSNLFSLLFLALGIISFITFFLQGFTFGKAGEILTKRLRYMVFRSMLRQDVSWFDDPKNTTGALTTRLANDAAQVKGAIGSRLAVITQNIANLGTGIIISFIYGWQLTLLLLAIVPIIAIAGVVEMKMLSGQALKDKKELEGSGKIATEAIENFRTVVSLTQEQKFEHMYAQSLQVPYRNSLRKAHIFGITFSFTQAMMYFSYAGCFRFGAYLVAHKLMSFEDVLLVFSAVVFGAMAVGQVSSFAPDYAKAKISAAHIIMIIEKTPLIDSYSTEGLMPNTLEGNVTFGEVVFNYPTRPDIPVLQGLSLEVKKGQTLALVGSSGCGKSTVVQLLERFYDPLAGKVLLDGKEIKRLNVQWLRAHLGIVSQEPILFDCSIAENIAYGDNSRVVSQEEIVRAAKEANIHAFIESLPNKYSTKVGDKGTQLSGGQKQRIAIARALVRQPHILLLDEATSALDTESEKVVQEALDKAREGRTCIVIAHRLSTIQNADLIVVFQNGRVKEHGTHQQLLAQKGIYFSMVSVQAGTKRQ

[5] = Selectivity index, ratio of mean fluorescence intensity for stimulation of P-gp in human multidrug resistant NCI-H460/R cells to mean fluorescence intensity for stimulation of P-gp in human NCI-H460 cells assessed as decrease in Rho123 accumulation at 5 uM for 72 mins; type: functional; settings: 1.2 h
[6] = target: T1, ATP-dependent translocase ABCB1; assay: Stimulation of P-gp in human multidrug resistant NCI-H460/R cells assessed as decrease in Rho123 accumulation by measuring mean fluorescence intensity at 5 uM incubated for 72 hrs followed by rhodamine 123 measured after 30 mins by flow cytometry; settings: nci-h460, 72.5 h
Procedure, shortened: (§2)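 NCI-H460/R cells treated with the test agent for 72 h, then loaded with Rho123 for 30 min; intracellular mean fluorescence intensity (MFI) measured. References are untreated NCI-H460/R (MDR control) and parental NCI-H460 (sensitive control). FAR = MFI treated/MFI MDR control; SI = MFI treated × 100/MFI sensitive control; mean ± SE. Tariquidar is the P-gp inhibitor comparator.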

[7] = Selectivity index, ratio of mean fluorescence intensity for stimulation of P-gp in human multidrug resistant NCI-H460/R cells to mean fluorescence intensity for stimulation of P-gp in human NCI-H460 cells assessed as decrease in Rho123 accumulation at 10 uM for 72 mins; type: functional; settings: 1.2 h
[8] = target: T1, ATP-dependent translocase ABCB1; assay: Stimulation of P-gp in human multidrug resistant NCI-H460/R cells assessed as fluorescence activity ratio at 10 uM for 30 mins by Rho123 accumulation assay relative to control; settings: nci-h460, 0.5 h
[9] = Selectivity index, ratio of mean fluorescence intensity for stimulation of P-gp in human multidrug resistant NCI-H460/R cells to mean fluorescence intensity for stimulation of P-gp in human NCI-H460 cells assessed as decrease in Rho123 accumulation at 5 uM for 30 mins; type: functional; settings: 0.5 h
[10] = target: T1, ATP-dependent translocase ABCB1; assay: Stimulation of P-gp in human multi-drug resistant NCI-H460/R cells assessed as decrease in Rho123 accumulation by measuring mean fluorescence intensity at 5 uM incubated for 30 mins in presence of rhodamine 123 by flow cytometry; settings: nci-h460, 0.5 h
Procedure, shortened: (§3)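 NCI-H460/R (P-gp-overexpressing NSCLC) cells exposed to the test agent together with Rho123 for 30 min; mean fluorescence intensity (MFI) read. Untreated NCI-H460/R serve as MDR control and parental NCI-H460 as sensitive control. FAR = MFI treated/MFI MDR control; SI = MFI treated × 100/MFI sensitive control; mean ± SE. Tariquidar is the P-gp inhibition positive control.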

[11] = target: T1, ATP-dependent translocase ABCB1; assay: Stimulation of P-gp in human multi drug resistant NCI-H460/R cells assessed as decrease in Rho123 accumulation by measuring mean fluorescence intensity at 10 uM incubated for 30 mins in presence of rhodamine 123by flow cytometry; settings: nci-h460, 0.5 h; procedure, shortened: as §3
[12] = target: T1, ATP-dependent translocase ABCB1; assay: Stimulation of P-gp in human multidrug resistant NCI-H460/R cells assessed as fluorescence activity ratio at 5 uM for 30 mins by Rho123 accumulation assay relative to control; settings: nci-h460, 0.5 h
[13] = target: T1, ATP-dependent translocase ABCB1; assay: Stimulation of P-gp in human multidrug resistant NCI-H460/R cells assessed as fluorescence activity ratio at 10 uM for 72 mins by Rho123 accumulation assay relative to control; settings: nci-h460, 1.2 h
[14] = target: T1, ATP-dependent translocase ABCB1; assay: Stimulation of P-gp in human multidrug resistant NCI-H460/R cells assessed as decrease in Rho123 accumulation by measuring mean fluorescence intensity at 10 uM incubated for 72 hrs followed by rhodamine 123 measured after 30 mins by flow cytometry; settings: nci-h460, 72.5 h; procedure, shortened: as §2
[15] = Selectivity index, ratio of mean fluorescence intensity for stimulation of P-gp in human multidrug resistant NCI-H460/R cells to mean fluorescence intensity for stimulation of P-gp in human NCI-H460 cells assessed as decrease in Rho123 accumulation at 10 uM for 30 mins; type: functional; settings: 0.5 h
[16] = Selectivity index, ratio of mean fluorescence intensity for stimulation of P-gp in human multidrug resistant NCI-H460/R cells to mean fluorescence intensity for stimulation of P-gp in human NCI-H460 cells assessed as decrease in Rho123 accumulation at 50 uM for 30 mins; type: functional; settings: 0.5 h
Procedure, shortened: (§4)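 Rho123 and test agent given together to NCI-H460/R cells for 30 min, then mean fluorescence intensity (MFI) read. FAR = MFI of treated MDR cells / MFI of untreated MDR cells. SI = (MFI of treated MDR cells × 100) / MFI of untreated sensitive NCI-H460 cells. Tariquidar was the P-gp inhibition control. Mean ± SE.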

[17] = target: T1, ATP-dependent translocase ABCB1; assay: Stimulation of P-gp in human multidrug resistant NCI-H460/R cells assessed as fluorescence activity ratio at 50 uM for 30 mins by Rho123 accumulation assay relative to control; settings: nci-h460, 0.5 h; procedure, shortened: as §4
[18] = Selectivity index, ratio of mean fluorescence intensity for stimulation of P-gp in human multidrug resistant NCI-H460/R cells to mean fluorescence intensity for stimulation of P-gp in human NCI-H460 cells assessed as decrease in Rho123 accumulation at 0.05 uM for […]; type: functional
[19] = target: T1, ATP-dependent translocase ABCB1; assay: Stimulation of P-gp in human multidrug resistant NCI-H460/R cells assessed as decrease in Rho123 accumulation by measuring mean fluorescence intensity at 0.05 uM incubated for 72 hour followed by rhodamine 123 measured after 30 mins by flow cytometry; settings: nci-h460, 72 h; procedure, shortened: as §2
[20] = target: T1, ATP-dependent translocase ABCB1; assay: Stimulation of P-gp in human multidrug resistant NCI-H460/R cells assessed as fluorescence activity ratio at 0.05 uM […] by Rho123 accumulation assay relative to control; settings: nci-h460, 1.2 h
[21] = target: T1, ATP-dependent translocase ABCB1; assay: Stimulation of P-gp in human multi-drug resistant NCI-H460/R cells assessed as decrease in Rho123 accumulation by measuring mean fluorescence intensity at 50 uM incubated for 30 mins in presence of rhodamine 123 by flow cytometry; settings: nci-h460, 0.5 h; procedure, shortened: as §3

SMILES | IC50 (NCI-H460 [1]) [µM] | selectivity ratio [2] | IC50 (NCI-H460 [3]) [µM] | IC50 (MRC5) [µM] | Ratio [4] | Selectivity Index [5] | Flu intensity [6] | Selectivity Index [7] | Ratio [8] | Selectivity Index [9] | Flu intensity [10] | Flu intensity [11] | Ratio [12] | Ratio [13] | Flu intensity [14] | Selectivity Index [15] | further results
COc1cccc2c1C(=O)c1c(O)c3c(c(O)c1C2=O)C[C@@](O)(C(=O)CO)C[C@@H]3O[C@H]1C[C@H](N)[C@H](O)[C@H](C)O1 [DOXORUBICIN] | 1.62 |  |  |  |  |  |  |  |  |  |  |  |  |  |  |  | 
CC(=O)O[C@H]1C(=O)[C@@]2(C)[C@H]([C@H](OC(=O)c3ccccc3)[C@]3(O)C[C@H](OC(=O)[C@H](O)[C@@H](NC(=O)c4ccccc4)c4ccccc4)C(C)=C1C3(C)C)[C@]1(OC(C)=O)CO[C@@H]1C[C@@H]2O [PACLITAXEL] | 0.117 | 872 | 0.0006 | 0.523 |  |  |  |  |  |  |  |  |  |  |  |  | 
CC(C)c1c(O)c(O)c2c(c1O)C(=O)C(O)=C1C(C)(C)CCC[C@@]12C | 14.5 | 2.5 | 14.1 | 35.5 | 0.21 | 7 | 173.5 | 4.43 | 0.49 | 58.52 | 1258.8 | 253 | 2.45 | 0.14 | 109.7 | 11.76 | 
CC(C)C1=C(O)C(=O)[C@@]23O[C@@]2(C(=O)C(O)=C2C(C)(C)CCC[C@@]23C)C1=O | 17.3 | 2 | 20.2 | 40.2 | 0.36 | 11.68 | 289.7 | 11.16 | 1.3 | 33.08 | 711.6 | 666.1 | 1.39 | 0.34 | 276.6 | 30.97 | 
COc1cc2c(cc1OC)CN(CCc1ccc(NC(=O)c3cc(OC)c(OC)cc3NC(=O)c3cnc4ccccc4c3)cc1)CC2 [TARIQUIDAR] |  |  |  |  |  |  |  |  |  |  |  |  |  |  |  |  | Selectivity Index [16]: 121.16; Ratio [17]: 3.7; Selectivity Index [18]: 121.16; Flu intensity [19]: 3004; Ratio [20]: 3.7; Flu intensity [21]: 3004
CC(C)c1cc2c(c(O)c1O)[C@@]1(O)CCCC(C)(C)[C@@H]1C(=O)C2=O | > 50 |  | > 50 | > 50 | 0.33 | 10.72 | 265.9 | 10.26 | 1.12 | 27.68 | 595.3 | 573 | 1.16 | 0.31 | 254.5 | 26.64 | Ratio IC50 [2]: Not Active
CC(C)C1=C(O)C(=O)C2=C(C(=O)C(O)=C3C(C)(C)CCC[C@]23C)C1=O | 20.4 | 2 | 23 | 44.1 | 0.34 | 11.18 | 277.3 | 9.76 | 1.93 | 31.13 | 669.6 | 991.3 | 1.3 | 0.3 | 242 | 46.09 | 
